Apaf1 inhib – human Apaf-1 inhibition | 0.71% of 330,000 active | reconstituted apoptosome caspase-3 activity, DEVD-Rh110 fluorescence | inhibition, % at 20 µM | O14727; active = inhibition of at least 40% at 20 µM;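 note: plate controls were DMSO wells for no effect and DEVD-CHO caspase inhibitor wells for full effect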
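Assay system – apoptosome proteins · Medium – Hepes buffer, pH 7.5 · Also added – cytochrome c with DEVD-Rh110 · Timing – 30 min compound preincubation, 50 min activation, room temperature · Detection – Rh110 fluorescence, excitation 480 nm, emission 540 nm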
ANO1 block – inhibitors of mouse TMEM16A calcium-activated chloride channel. Q8BHY3. HEK293 TMEM16A/YFP iodide influx fluorescence, ionomycin. normalized B-score (activity score, 25-100; higher = stronger inhibition) at 10 µM. 1.2% of 310,000 active;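 active = ratio plate-corrected score three or more library SD toward inhibition, starting fluorescence score within five deviations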;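 note: score derived from kinetic fluorescence span divided by baseline fluorescence per well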
FID counter – fluorescent intercalator displacement, NS3 helicase counter-screen. 0.17% of 290,000 active. inhibition, % at 7.9 µM. DNA fluorescent intercalator displacement, fluorescence. AID 1845; in the data active = inhibition above about 37%;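 note: 0% = vehicle and 100% = reference compound; higher means more ethidium bromide displaced from hairpin DNA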
UBC13 inh – human UBC13 polyubiquitination inhibition | UBC13 polyubiquitin chain formation, TR-FRET | inhibition, % at 20 µM | 0.47% of 330,000 active; in the data active = inhibition above about 45%, passing the limit was not always enough
Target sequence (P61088 whole entry, looked up): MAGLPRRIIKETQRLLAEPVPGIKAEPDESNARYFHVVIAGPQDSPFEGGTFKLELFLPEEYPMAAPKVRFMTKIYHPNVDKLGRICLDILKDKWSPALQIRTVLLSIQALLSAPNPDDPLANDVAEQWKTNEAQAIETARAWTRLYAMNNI
TMEM16A act – mouse TMEM16A channel activation, primary screen; HEK293 TMEM16A/YFP-H148Q/I152L, iodide quench fluorescence; active compounds read low; B-score at 10 µM; 0.3% of 340,000 active;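 active = fluorescence-ratio B-score plate-corrected deviation score at least 3 library SD below zero, with starting fluorescence score within 5 deviations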;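 note: channel opened by trigger with iodide after compound preincubation; score built on the fluorescence ratio of max minus min over baseline; more negative score means more quench and so TMEM16A activation or potentiation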
* hit, by the source's call; i = inactive; ? = inconclusive; . = no result shown. An excerpt weighted towards active compounds, which were near 2.4% of everything screened.

SMILES	Apaf1 inhib	ANO1 block	FID counter	UBC13 inh	TMEM16A act
Fc1cccc(CCN2CCNC[C@@H]2Cc2ccccc2)c1	4	i	.	-11	i
C#CCOCCOCCOCCNc1nc(N2CCN(C(=O)C(Cc3cc4ccccc4[nH]3)n3cc(C(N)Cc4ccc(O)cc4)nn3)CC2)nc(N2CCN(C(=O)C(Cc3cc4ccccc4[nH]3)n3cc(C(N)Cc4ccc(O)cc4)nn3)CC2)n1 (configuration not stated)	.	.	52*	.	.
O=C(COC(=O)c1ccc([N+](=O)[O-])s1)Nc1ccc(Cl)cn1	29	i	-2	-23	i
Cc1cccc(CN2CCN(C(=O)CCl)CC2)c1	7	i	8	-10	i
O=S(=O)(Nc1c(S(=O)(=O)c2ccccc2)c2nc3ccccc3nc2n1C1CCCCC1)c1ccccc1	.	100*	-24	.	i
CN(CC(=O)NCc1ccc(F)cc1)CC(=O)Nc1ccc(Cl)c(C(F)(F)F)c1	21	100*	-12	0	i
CCn1c(SCC(=O)N/N=C/c2ccc(C)o2)nnc1-c1ccc(C(C)(C)C)cc1	21	i	-32	-10	i
Cc1cc(Cl)cc(C)c1OCCOCCNCc1ccccc1	18	i	28	9	i
CC(Sc1ccc(S(=O)(=O)N(C)C)cn1)C(=O)NC1CCCC1 (configuration not stated)	-1	.	.	6	i
CN1CCc2nc(SCc3ccc(Cl)cc3)c(C#N)c(-c3cccs3)c2C1	83*	i	12	-23	.
Cc1nc([N+](=O)[O-])c(Br)n1Cc1ccc(Cl)c(Cl)c1	.	.	0	.	i
O=C(C[n+]1ccccc1)N/N=C/c1ccccc1Cl	-2	.	.	3	i
COc1cc(CCNC(=O)CCCn2c(=O)c3cccn3c3cccnc32)cc(OC)c1OC	0	i	-43	8	i
CN1CCN(c2nc(-c3ccc(Cl)cc3)nc3ccccc23)CC1	13	.	39*	10	i
Cc1cc(C)cc(NC(=O)COC(=O)c2cc(=O)[nH]c(=O)[nH]2)c1	3	i	-2	35	i
CC(=O)C1=NOC2C(=O)N(c3ccccc3)C(=O)C12 (configuration not stated)	-6	i	-3	4	i
O=C(NC(=S)Nc1cccc(NC(=O)c2ccc(Cl)cc2Cl)c1)c1cccs1	6	i	-3	0	i
COc1ccc(CNc2ncnc3cc(Cl)ccc23)cc1OC	.	.	1	.	i
COc1ccc(C(=O)N[C@H](C(=O)NCCCn2nc(C)cc2C)C(C)C)cc1	-7	.	.	12	i
O=C(CSc1nc(CCC2CCCC2)nc2ccccc12)NCc1ccc2c(c1)OCO2	19	i	-9	?	i
Cc1nn(C)c(C)c1S(=O)(=O)N(CC(=O)N1CCc2ccccc2C1)c1ccc(C(C)C)cc1	37	i	-6	20	i
Cc1cc(C)nc(SCc2ccc(C(=O)N/N=C3\CCCC(=O)C3)cc2)n1	-14	i	-23	0	i
CCN(c1ccccc1)S(=O)(=O)c1ccc(NC(=O)c2nc(S(C)(=O)=O)ncc2Cl)cc1	21	i	-19	-12	-7.6*
CCOC(=O)/C(=N\Nc1ccc(Cl)cc1)c1csc(Nc2ccccc2)n1	-4	100*	0	-5	i
OC1(c2cccc(C(F)(F)F)c2)CCN(c2ncnc3c2[nH]c2ccccc23)CC1	23	100*	-2	8	i
SMILES	Apaf1 inhib	ANO1 block	FID counter	UBC13 inh	TMEM16A act
Cc1ccnc(NS(=O)(=O)c2ccc(NS(=O)(=O)c3ccc(Br)cc3)cc2)n1	-2	i	-24	7	i
NC(=O)C1CCN(c2nc(-c3ccccc3-c3ccccc3)cs2)CC1	9	.	.	12	i
Cc1cc(C)n(C)c(=O)c1C#N	-3	i	3	12	i
COc1ccc2nc3cc(Cl)ccc3c(Nc3cc(CN4CCCC4)c(O)c(CN4CCCC4)c3)c2n1	62*	i	103*	-88	.
Cc1ccc(F)cc1NC(=O)N1c2ccccc2NC(=O)CC1C (configuration not stated)	1	i	-4	6	i
COc1ccccc1N1CCN(C(=O)C2CCCN(S(=O)(=O)c3ccc4c(c3)oc(=O)n4C)C2)CC1 (configuration not stated)	1	25*	-49	2	i
CCCCCCCCCCS(=O)(=O)N/N=C/c1ccc([N+](=O)[O-])cc1	-18	100*	-10	-3	i
COc1cccc(NC(=O)c2ccccc2NS(C)(=O)=O)c1	1	i	94*	14	i
COCCN(C(=O)c1cc(CN2C(=O)c3ccccc3C2=O)ccc1OC)c1c(N)n(CC(C)C)c(=O)[nH]c1=O	.	.	.	.	i
Cc1cc(C)c(O)c(-c2cc(C(=O)Nc3ccc(S(=O)(=O)N4CCOCC4)cc3)[nH]n2)c1	15	25*	-8	1	i
N#Cc1ccccc1S(=O)(=O)N1CCN(C(=O)CCC2CCCC2)CC1	10	.	.	4	-23*
Cc1[nH]n(-c2ccccc2)c(=O)c1/C=N/N1CCOCC1	26	i	1	-3	-7.4*
S=C(Nc1ccccc1)N1CCCCCCC1	-5	i	5	-3	-4.6*
O=C(COc1ccccc1C(=O)NCc1ccccn1)Nc1ccc(Br)cc1	5	i	-25	4	i
CS(=O)(=O)c1[nH]nc(-c2cccc(Cl)c2)c1C#N	-16	i	-1	1	i
Cc1ccc2cc(C#N)c(N3CCCN(S(=O)(=O)c4ccc(F)cc4)CC3)nc2c1	13	i	0	6	-9.6*
C#CCOCCOCCOCCNc1nc(N2CCN(C(=O)CCCCCCCCCCNC(=O)[C@H](CCCCN)n3cc(CCO)nn3)CC2)nc(N2CCN(C(=O)CCCCCCCCCCNC(=O)[C@H](CCCN=C(N)N)n3cc(C[C@@H](C)CC)nn3)CC2)n1	78*	100*	.	125*	-22*
COc1ccc(-c2noc(CCC(=O)NC3CCN(Cc4ccccc4)CC3)n2)cc1	12	i	13	9	i
COc1ccc(CCNC(=O)C(=O)NCC2CCCN2S(=O)(=O)c2ccccc2)cc1OC (configuration not stated)	8	25*	.	-7	i
CCCCn1c(SCC(N)=O)nnc1-c1ccco1	-10	i	-2	7	i
O=C(O)c1ccccc1C(=O)Nc1ccc(-n2nc(C(F)(F)F)cc2C(F)(F)F)cc1	2	i	4	-15	i
FC(F)(F)c1cnc(NNC(=S)Nc2ccc(Cl)cc2)c(Cl)c1	-4	25*	-7	-27	i
O=C(NCC1CCCO1)C1CCCN(Cc2cnn(-c3ccccc3)c2-n2cccc2)C1 (configuration not stated)	-5	i	0	12	-25*
Cc1cccc(C)c1NC(=S)N1CCCN(C)CC1	-10	i	-2	15	-5.7*
CCc1ccc([C@@H]2CC=C(C(=O)O)[C@H](c3ccc(Cl)cc3)N2S(=O)(=O)c2ccc(C)cc2)cc1	30	100*	.	-26	i
CCN(CC(=O)Nc1ccc(N2CCOCC2)cc1)C(=O)Cc1ccccc1	7	.	.	-18	-32*
Cc1ccc(C)c(NC(=O)c2cc(-c3cc(C)c(C)cc3O)n[nH]2)c1	6	i	-9	0	i
